Active and inactive are the calls of the source.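 The calls were made as follows, unless noted: active = fluorescence slope higher than the sample average by over 3 SD (cut at about -0.22 in these data, passing the limit was not always enough); inactive = the rest.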
Legend:
[1] = inhibitors of TNFa-induced NFkB p65 translocation, primary screen, imaging, HUVEC, MLSMR starter and 10KST1 sets (AID 438;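 active = inhibition above 20% together with a positive visual image hit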;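 also: compound added about 3h40 before a 20 min TNFalpha stimulation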;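 as to inhibition: signal is the nuclear over cytoplasmic p65 intensity ratio per well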); conditions: HUVEC TNFa-induced p65 nuclear translocation; cell count: measured here: nuclei count (cytotoxicity indicator), at 2.08 µM; inhibition: at 2 µM, stronger effect = higher value, 0% TNFa-plus-vehicle, 100% no-TNFa wells
[2] = inhibitors of mutant huntingtin aggregation, primary screen, imaging, exon1htt(103Q)mCFP cells, high-content imaging (AID 483;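 active = visual image review flags a hit and inhibition of aggregation exceeds 20%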;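 also: compound exposure lasted 3 days before fixation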;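 as to nuclei count: percent of the per-plate median nuclei count of sample wells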); conditions: exon1htt(103Q)mCFP cell line, aggregate imaging, at 2 µM; inhibition of aggregation: stronger effect = higher value; nuclei count: measured here: cell count, toxicity
[3] = inhibitors of E-selectin induction by TNFa, primary screen, imaging, HUVEC, immunofluorescence, MLSMR starter and 10KST1 sets (AID 487;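 active = visually confirmed hit in the image check and inhibition above 20%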;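 as to inhibition: signal is fraction of cell area covered by stained E-selectin grains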;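 as to nuclei count: 100% = median nuclei count of all wells on the same plate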); conditions: HUVEC TNFalpha-induced E-selectin immunofluorescence imaging, at 2 µM; inhibition: stronger effect = higher value; nuclei count: measured here: cell number, toxicity
[4] = target: Voltage-gated potassium channel subunit beta-2 (Rattus norvegicus) (UniProt P62483); test: KvBeta enzyme negative modulators, primary screen, biochemical, NADPH fluorescence (AID 622); conditions: recombinant KvBeta, 4-cyanobenzaldehyde reduction, at 10 µM, stronger effect = higher value;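 also: slope of raw intensity against log time taken from 70 to 1610 s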
Sequence of Voltage-gated potassium channel subunit beta-2 (Rattus norvegicus) (P62483 whole entry, looked up): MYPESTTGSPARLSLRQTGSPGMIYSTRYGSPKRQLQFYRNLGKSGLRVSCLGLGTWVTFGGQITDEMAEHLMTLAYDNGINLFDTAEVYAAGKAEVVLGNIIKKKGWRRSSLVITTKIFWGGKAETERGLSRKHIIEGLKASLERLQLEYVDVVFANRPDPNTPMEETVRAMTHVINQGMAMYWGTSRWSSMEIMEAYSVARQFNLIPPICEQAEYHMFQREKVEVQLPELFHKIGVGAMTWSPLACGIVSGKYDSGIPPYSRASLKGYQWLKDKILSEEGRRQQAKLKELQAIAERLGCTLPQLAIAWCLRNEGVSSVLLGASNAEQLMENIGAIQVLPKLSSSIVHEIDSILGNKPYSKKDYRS

[5] = target: Voltage-gated potassium channel subunit beta-2 (Rattus norvegicus) (UniProt P62483); test: KvBeta positive modulators, primary screen, biochemical, NADPH fluorescence (AID 623;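 active = NADPH fluorescence slope more negative than the mean of all samples by about 3 SD, 99.7% confidence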;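 also: fluorescence intensity change per second fitted from 20 to 320 s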); conditions: Recombinant KvBeta, NADPH fluorescence decrease slope, 10 min; at 10 µM; stronger effect = lower value
[6] = target: Muscarinic acetylcholine receptor M4 (Homo sapiens) (UniProt P08173); test: compounds altering M4/GIRK thallium flux, either direction, primary screen, M4 allosteric agonist project, cell-based, HEK293 M4/GIRK, BTC-AM (AID 625;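 active = fluorescence slope after compound addition differing from the mean of all tested samples at 99.7% confidence, mostly higher but some lower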;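 also: thallium influx through GIRK channels coupled to M4 in HEK293 cells with BTC-AM dye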); conditions: at 10 µM, actives lie on both sides
Sequence of Muscarinic acetylcholine receptor M4 (Homo sapiens) (P08173 whole entry, looked up): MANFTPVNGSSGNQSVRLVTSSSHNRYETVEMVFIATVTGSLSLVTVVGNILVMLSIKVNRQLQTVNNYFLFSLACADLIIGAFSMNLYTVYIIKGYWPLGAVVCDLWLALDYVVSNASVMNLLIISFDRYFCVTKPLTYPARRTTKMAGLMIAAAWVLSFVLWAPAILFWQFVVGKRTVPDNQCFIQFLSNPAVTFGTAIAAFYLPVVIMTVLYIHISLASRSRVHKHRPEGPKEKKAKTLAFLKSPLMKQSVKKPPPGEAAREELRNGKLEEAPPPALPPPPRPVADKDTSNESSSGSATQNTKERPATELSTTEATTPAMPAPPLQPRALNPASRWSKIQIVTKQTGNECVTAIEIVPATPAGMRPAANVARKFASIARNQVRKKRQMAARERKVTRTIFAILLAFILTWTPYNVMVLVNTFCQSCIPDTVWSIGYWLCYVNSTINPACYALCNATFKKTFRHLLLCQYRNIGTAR
In short: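 System: HEK293 cells with M4 receptor and GIRK channels | Incubation: Cells overnight at 37 °C, BTC-AM loading 1 h, reads 2 min total | Technique: Kinetic BTC-AM fluorescence sampled at 1 Hz, 10 s pre-addition baseline | Measure: Post-addition slope, 15–24 s, of baseline-normalized fluorescence | Control set: Carbachol positive, DMSO negative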

[7] = inhibitors of Sendai virus-induced IRF3 signaling, primary screen, TLR/RLR signaling modifier project, cell-based, Sendai virus stimulus, luciferase, 10K MLSCN set (AID 602276;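 active = inhibition at or above 50% at 10 µM; inactive = inhibition below 50%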;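 also: firefly luciferase from ISG56 promoter only with Renilla not read in this screen; 0% = Sendai virus plus DMSO and 100% = medium plus DMSO without virus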); conditions: HEK293 RL24 IRF3 luciferase reporter, at 10 µM, stronger effect = higher value
[8] = inhibitors of poly I:C-induced TLR3 signaling, primary screen, cell-based, poly I:C stimulus, luciferase, 10K MLSCN set (AID 602277;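 active = inhibition of the reporter signal at or above 50%; inactive = inhibition below 50%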); conditions: HEK293-TLR3 RL24 IRF3 luciferase reporter, at 10 µM, stronger effect = higher value

Compound | cell count [1] | inhibition [1] | inhibition of aggregation [2] | nuclei count [2] [%] | inhibition [3] | nuclei count [3] [%] | fluorescence slope [4] | NADPH fluorescence slope [5] | fluorescence slope [6] | inhibition [7] | inhibition [8]
Cc1ccc(S(=O)(=O)N(CC(=O)N2CCC(C(N)=O)CC2)c2cccc(C(F)(F)F)c2)cc1 | 327 | 1% (inactive) | -0.2% (inactive) | 112 | -15.7% (inactive) | 114 | -0.556 (inactive) | 5.5e-06 (inactive) | 0.00443 (inactive) | 25.2% (inactive) | 25.1% (inactive)
COc1cccc(CN(C)CC(=O)NC(=O)NCc2ccco2)c1 | 608 | 2.7% (inactive) | -3.5% (inactive) | 101 | -58.6% (inactive) | 180 | -0.49 (inactive) | 2.9e-05 (inactive) | 0.00617 (inactive) | -13.4% (inactive) | -18.8% (inactive)
O=c1oc2ccccc2n1CCn1c2ccccc2c2nc3ccccc3nc21 | 714 | -7.8% (inactive) | -10.6% (inactive) | 103 | -9.3% (inactive) | 109 | -0.273 (inactive) | -1.3e-05 (inactive) | 0.00487 (inactive) | -5.18% (inactive) | 9.99% (inactive)
CCCCn1c(SCc2cccnc2)nc2c1c(=O)n(C)c(=O)n2C | 502 | -7.2% (inactive) | 27.2% (inactive) | 90.8 | -15.9% (inactive) | 198 | -0.511 (inactive) | -3.3e-05 (inactive) | 0.00468 (inactive) | -4.82% (inactive) | 0.323% (inactive)
CC1(C)CC(=O)C2=C(C1)N(Cc1ccco1)C(=O)C2(NC(=O)C1CCCCC1)C(F)(F)F (stereo not drawn) | 670 | -2.6% (inactive) | 9.8% (inactive) | 111 | -51% (inactive) | 116 | -0.453 (inactive) | -6.1e-05 (inactive) | 0.00581 (inactive) | 16.7% (inactive) | 21.1% (inactive)
CCN1CCN(Cc2ccc(NC(=O)Nc3ccc(SC)cc3)cc2)CC1 | 268 | -1.7% (inactive) | 16.3% (inactive) | 97.3 | -52.1% (inactive) | 93.5 | -0.54 (inactive) | -3.4e-05 (inactive) | 0.00398 (inactive) | -29.9% (inactive) | -81.3% (inactive)
Cn1c(=O)oc2cc(S(=O)(=O)N3CCC(C(=O)Nc4ccc(OC(F)(F)F)cc4)CC3)ccc21 | 261 | 6.9% (inactive) | 19.4% (inactive) | 103 | -19.6% (inactive) | 75.1 | -0.572 (inactive) | -1.9e-05 (inactive) | 0.00653 (inactive) | 12.1% (inactive) | 17% (inactive)
Cc1cccc(CS(=O)(=O)Cc2ccc(C(=O)NCC3CCCO3)o2)c1 (stereo not drawn) | 450 | 4.5% (inactive) | 13.6% (inactive) | 99.3 | -36.2% (inactive) | 112 | -0.582 (inactive) | 9.9e-06 (inactive) | 0.00601 (inactive) | -2% (inactive) | 8.02% (inactive)
CCOC(=O)C1CCN(C(=O)c2ccc(OC)cc2OC)CC1 | 676 | -5.3% (inactive) | 0.1% (inactive) | 97.6 | 43.5% (inactive) | 86.8 | -0.566 (inactive) | 5.6e-06 (inactive) | 0.00429 (inactive) | 20% (inactive) | 20.5% (inactive)
COc1ccc(-c2cc3nc(C)c(CCC(=O)NCc4ccco4)c(C)n3n2)c(OC)c1 | 393 | 4.9% (inactive) | -18.2% (inactive) | 105 | -25% (inactive) | 83.7 | -0.443 (inactive) | -0.00019 (inactive) | 0.00532 (inactive) | 12.2% (inactive) | 11.7% (inactive)
CC(C)(C)OC(=O)N1CCC(C(=O)N[C@H](Cc2ccccc2)C(=O)O)CC1 | 523 | -7.8% (inactive) | 19.6% (inactive) | 85.5 | -11.8% (inactive) | 89.3 | -0.323 (inactive) | -5.3e-05 (inactive) | 0.00514 (inactive) | 15.3% (inactive) | 18.1% (inactive)
CSc1nc(NC(C)(C)C)nc(Oc2ccc(=O)[nH]n2)n1 | 356 | -6.2% (inactive) | 10.5% (inactive) | 86.5 | -29.6% (inactive) | 107 | -0.594 (inactive) | 1.9e-06 (inactive) | 0.0039 (inactive) | 12.8% (inactive) | 11.8% (inactive)
Cc1ccc2c(COn3nnc4ccc(S(=O)(=O)N(C)C)cc43)cc(=O)oc2c1C | 702 | 5.3% (inactive) | 16.4% (inactive) | 96.2 | 30.2% (inactive) | 94.7 | -0.543 (inactive) | -6.4e-05 (inactive) | 0.00895 (inactive) | -1.62% (inactive) | 10.1% (inactive)
COc1cccc(C2C(C#N)=C(N)OC3=C2C(=O)CCC3)c1OC(=O)c1ccco1 (stereo not drawn) | 384 | 4.7% (inactive) | -12.3% (inactive) | 103 | 52.8% (inactive) | 88.3 | -0.513 (inactive) | -3.8e-05 (inactive) | 0.00509 (inactive) | 12.4% (inactive) | 10.4% (inactive)
COC(=O)c1ccc(CN(c2ccccc2OC)S(=O)(=O)c2cccs2)o1 | 666 | 8.1% (inactive) | -4.4% (inactive) | 113 | 44.1% (inactive) | 98.6 | -0.534 (inactive) | -5.7e-05 (inactive) | 0.00695 (inactive) | 3.68% (inactive) | 7.96% (inactive)
COc1ccccc1Nc1nc(N)nc(CN2CCN(c3ccccc3F)CC2)n1 | 561 | -12.1% (inactive) | -5.7% (inactive) | 97.3 | 25.3% (inactive) | 97.6 | -0.571 (inactive) | -2.2e-05 (inactive) | 0.00301 (inactive) | -5.08% (inactive) | -10.4% (inactive)
Cc1ccc(CSc2nc3c(c(=O)[nH]2)C(c2ccncc2)C2=C(CCCC2=O)N3)cc1 (stereo not drawn) | 518 | -16.7% (inactive) | 3.6% (inactive) | 79.3 | -14.5% (inactive) | 87.2 | -0.457 (inactive) | -3.5e-05 (inactive) | 0.00543 (inactive) | 21.7% (inactive) | 15.5% (inactive)
c1ccc(CNC2=NCCC2)nc1 | 414 | -5.7% (inactive) | 14.2% (inactive) | 65.8 | 42.6% (inactive) | 75.5 | -0.586 (inactive) | -2.6e-05 (inactive) | 0.00615 (inactive) | 1.8% (inactive) | 10.1% (inactive)
FC(F)(F)c1cc(-c2ccco2)nc(-n2nnc3ccccc32)n1 | 529 | -6.9% (inactive) | -8.6% (inactive) | 109 | -12% (inactive) | 101 | -0.562 (inactive) | 1.3e-05 (inactive) | 0.00724 (inactive) | 15.2% (inactive) | 22.4% (inactive)
CCOC(=O)c1c(C)oc2c1c(C=NCc1ccccn1)c(O)c1ccccc12 | 738 | 4.7% (inactive) | 7.3% (inactive) | 84.9 | -112% (inactive) | 124 | -0.322 (inactive) | -2.5e-05 (inactive) | 0.00123 (inactive) | 8.4% (inactive) | 29.2% (inactive)
Cc1ccc2c(c1)-c1cc(C)nn1C(c1ccc3c(c1)OCO3)N2 (stereo not drawn) | 651 | 4.2% (inactive) | 16% (inactive) | 99.1 | -7.1% (inactive) | 130 | -0.568 (inactive) | -2.2e-05 (inactive) | 0.00558 (inactive) | -4.39% (inactive) | -18.6% (inactive)
CCn1c(=O)cc(SCC(=O)Nc2ccc3c(c2)OCO3)c2ccccc21 | 368 | 3.1% (inactive) | 1.5% (inactive) | 97.6 | -7.2% (inactive) | 115 | -0.432 (inactive) | 4e-05 (inactive) | 0.00544 (inactive) | -16.8% (inactive) | -13.5% (inactive)
CCOc1ccc(NC(=O)CSc2nnnn2CC(=O)O)cc1 | 482 | -1.4% (inactive) | -19.1% (inactive) | 112 | -110% (inactive) | 122 | -0.561 (inactive) | -4.1e-05 (inactive) | 0.00555 (inactive) | 10.5% (inactive) | 14.4% (inactive)
COC(=O)c1ccccc1NC(=O)Nc1cc(C)cc(C)n1 | 205 | 0.9% (inactive) | -2.4% (inactive) | 71.9 | 10.8% (inactive) | 140 | -0.504 (inactive) | -2.5e-05 (inactive) | 0.00537 (inactive) | 6.32% (inactive) | 99% (active)
CC(=O)OC(C(=O)NCc1ccco1)c1cccnc1 (stereo not drawn) | 609 | -36.2% (inactive) | -14.7% (inactive) | 105 | -9.7% (inactive) | 135 | -0.553 (inactive) | -7.1e-05 (inactive) | 0.00644 (inactive) | 13% (inactive) | 15.9% (inactive)
Cc1ccc2[nH]c(=O)c(CN(CCCO)S(=O)(=O)c3c(C)ccc4nsnc34)cc2c1 | 334 | -2.5% (inactive) | -11.4% (inactive) | 103 | -54.5% (inactive) | 120 | -0.459 (inactive) | -3e-05 (inactive) | 0.00552 (inactive) | 11.1% (inactive) | 29.7% (inactive)
CN(C(=O)c1c(Cl)nc2sccn12)C1CCCCC1 | 456 | 9.8% (inactive) | -13.5% (inactive) | 104 | -498% (inactive) | 162 | -0.464 (inactive) | -5.9e-05 (inactive) | 0.00592 (inactive) | 10.8% (inactive) | 6.58% (inactive)
O=C(Nc1ccccc1)c1ccc(NCC2CCCO2)c(S(=O)(=O)N2CCOCC2)c1 (stereo not drawn) | 637 | -1.5% (inactive) | 0.8% (inactive) | 108 | -99.7% (inactive) | 98.8 | -0.453 (inactive) | 1.2e-05 (inactive) | 0.00503 (inactive) | 5.98% (inactive) | 15.7% (inactive)
